The text below walks through data of ChEMBL document CHEMBL1139923, “Biological evaluation of de-O-sulfonated analogs of salacinol, the role of sulfate anion in the side chain on the alpha-glucosidase inhibitory activity” (Bioorg Med Chem, 2007).

Experiment [1] is filed under the species Rattus norvegicus. Put plainly: Inhibition of rat intestinal maltase at 400 ug/ml. The essentials:
(§1)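 Intestinal α-glucosidase from the in vitro assay with maltose as substrate, 74 mM in the substrate solution. Compound was dissolved in DMSO and diluted in 0.1 M maleate buffer, giving 2.5% DMSO final. Substrate, compound and enzyme solutions were incubated at 37 °C for 30 min, stopped by 2 min in boiling water, and glucose was measured by glucose-oxidase.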

The nature of experiment [2]: Inhibition of rat intestinal maltase. The essentials: as §1
Experiment [3] can be described thus: Inhibition of rat intestinal sucrase. The essentials: (§2)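 Sucrose (74 mM in the substrate solution, 0.1 M maleate buffer) was the substrate for intestinal α-glucosidase. Test compound was added from a DMSO stock diluted in buffer (2.5% DMSO final) along with enzyme. The mixture ran 30 min at 37 °C and was halted by boiling for 2 min. Released glucose was quantified by the glucose-oxidase method.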

The species named for experiment [4] is Rattus norvegicus. Put plainly: Inhibition of rat intestinal sucrase at 400 ug/ml. The essentials: as §2
For experiment [5], the species on record is Rattus norvegicus. Put plainly: Inhibition of rat intestinal maltase at 1092 uM. The essentials: as §1

Activity calls are given as the source filed them. The rule behind the calls is not given here.

`O=S(=O)([O-])O[C@@H](CO)[C@H](O)C[S@@+]1C[C@H](O)[C@@H](O)[C@@H]1CO`: the inhibition in experiment [1] is 18%; in experiment [4], 21%. Also, the IC50 in experiment [2] and in experiment [3] was over 1200 µM in each case.
For the molecule `OC[C@@H]1[C@@H](O)[C@H](O)C[S@@+]1C[C@@H](O)[C@@H](O)CO` [listing 1 of 2 here], the IC50 is 15.6 µM in experiment [2] and 3.7 µM in experiment [3].
As to `OC[C@H](O)[C@H](O)C[S@@+]1C[C@H](O)[C@@H](O)[C@@H]1CO`, the IC50 in experiment [2] and in experiment [3] was over 1090 µM throughout. The outcome in experiment [5] was inactive. Also, the inhibition in experiment [4] stood at 48%.
In the case of `O=S(=O)([O-])O[C@@H](CO)[C@H](O)C[S@+]1C[C@@H](O)[C@H](O)[C@H]1CO` [SALACINOL], the IC50 in experiment [2] was 9.6 µM; in experiment [3], 2.5 µM.
Taken in the same sequence, the figures for `OC[C@@H]1[C@@H](O)[C@H](O)C[S@@+]1C[C@@H](O)[C@@H](O)CO` [listing 2 of 2 here] were 14 µM and 3.5 µM.
